Consider four molecules from PMC9926436 (Doklady. Biochemistry and Biophysics, 2023).

Data set [1] has as its system human cytomegalovirus (HCMV), strain Davis. Format: cell-based. Conditions: Human betaherpesvirus 5, HEL, read-out: Antiviral activity, EC50, Davis. In outline:
(§1)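 HEL (human embryonic lung) cell cultures infected with HCMV strain AD-169 or Davis. Antiviral activity scored as inhibition of virus-induced cytopathic effect or of plaque formation.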

Data set [2] deals with HCMV (strains AD-169 and Davis). In words: Anti-HCMV activity in HEL cells, text statements not split by strain. It is filed as cell-based, human cytomegalovirus. The conditions noted are these: qualitative statement. In a few lines:
as §1

Data set [3] is described as follows: Cytostatic activity, cell growth. Format: cell-based. Conditions: human, human embryonic lung (HEL) cells. In outline:
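Cytostatic assay in HEL cells. Value is the cytotoxic concentration needed to reduce cell growth by 50%.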

Molecules are shown by their SMILES.

By EC50 is commonly meant the concentration at which the effect is half-maximal. A word on the CC50: it is the concentration at which the toxic effect on the cells reaches its halfway point. Low values mean harm at low concentration, high ones better tolerance by the cells.

As for `O=c1ccn(Cc2cccc3ccccc23)c(=O)n1CCCCCOc1ccc(Br)cc1` [Compound 27, 3-[5-(4-Bromophenoxy)pentyl]-1-(naphthalen-1-ylmethyl)uracil], the EC50 in data set [1] came out at 44.7 µM. Also, in data set [2], the “Anti-HCMV activity in words” value was “more than one order of magnitude less active”.
In data set [3], `Nc1nc(O)c2ncn(COC(CO)CO)c2n1` [Ganciclovir, ganciclovir] had a CC50 above 350 µM. Further, the EC50 in data set [1] was found to be 9.21 µM.
With `Nc1ccn(C[C@@H](CO)OCP(=O)(O)O)c(=O)n1` [Cidofovir, cidofovir], the 50% cytotoxic concentration (CC50) in data set [3] is above 300 µM. Moreover, the EC50 in data set [1] amounted to 1.49 µM.
`O=c1c2ccccc2n(CCCCCOc2ccc(Br)cc2)c(=O)n1Cc1cccc2ccccc12` [Compound 24, 1-[5-(4-bromophenoxy)pentyl]-3-(naphthalen-1-ylmethyl)quinazolin-2,4(1H,3H)-dione]: in data set [1], the EC50 is above 100 µM. In addition, the “Anti-HCMV activity in words” value in data set [2] is “inactive”.
